Measured values taken from the RNAGym collection of RNA variant scans (doi:10.1101/gad.245936.114).
This sample holds only a part of the variants without activity.

B1: tRNA (parent)
chain: CUCUCGGUAGCCAAGUUGGUUUAAGGCGCAAGACUUUAAUUUAUCACUACGAAAUCUUGAGAUCGGGCGUUCGACUCGCCCCCGGGAGAUUUUUUCCUCGAGCAA

Variants of: B1
Test: nonsense suppression (GFP-seq) (ratio to wild type); higher = more function; SUP4oc tRNA, yeast GFP reporter sort-seq
Method in brief: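 To measure nonsense suppression, tRNA variants from a library carrying ~3% random mutations were integrated into the yeast genome alongside RFP and a GFP ochre reporter under galactose control. Growth took place in raffinose/galactose medium supplemented with 80 mg/L adenine, followed by sorting into GFP/RFP bins and Illumina sequencing of each bin (phred ≥30). For each variant with ≥100 reads and ≥30 cells, the bin median GFP/RFP values were weighted by its estimated cell share per bin and referenced to the unmutated parent tRNA.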

**Q.** Which nonsense suppression does the source give for C75A C80U here?
**A.** 1.01

**Q.** Which nonsense suppression does the source give for A33U U55G here?
**A.** 0.167

**Q.** For A13C U17G, which nonsense suppression is on record?
**A.** 0.958

**Q.** With G25U C75U as the variant, how does the nonsense suppression read?
**A.** ≤ 0.026

**Q.** With U2C U20C A24U as the variant, how does the nonsense suppression read?
**A.** ≤ 0.026

**Q.** For U16C U21A U22G, which nonsense suppression is on record?
**A.** 0.861

**Q.** Which nonsense suppression does the source give for A31G C77A here?
**A.** ≤ 0.026

**Q.** With A24U as the variant, how does the nonsense suppression read?
**A.** 0.487

**Q.** Which nonsense suppression does the source give for U76A C79A here?
**A.** ≤ 0.026

**Q.** With G85C A89C as the variant, how does the nonsense suppression read?
**A.** ≤ 0.026

**Q.** Which nonsense suppression does the source give for G32A C79A G88A here?
**A.** ≤ 0.026

**Q.** With A31C C72G G78U as the variant, how does the nonsense suppression read?
**A.** ≤ 0.026

**Q.** Which nonsense suppression does the source give for G10C G25C G61C U71A here?
**A.** ≤ 0.026

**Q.** Which nonsense suppression does the source give for U63A C75G U76C here?
**A.** 1.19

**Q.** With G10A U21G G67C C79A as the variant, how does the nonsense suppression read?
**A.** ≤ 0.026

**Q.** For C3G C56G, which nonsense suppression is on record?
**A.** ≤ 0.026

**Q.** For U55G U63G U71C G88A, which nonsense suppression is on record?
**A.** ≤ 0.026

**Q.** For G7A U20C C82A G86A G88A A89C, which nonsense suppression is on record?
**A.** ≤ 0.026

**Q.** With G28A C56G A89C as the variant, how does the nonsense suppression read?
**A.** ≤ 0.026

**Q.** With U4C U17C as the variant, how does the nonsense suppression read?
**A.** 1.04

**Q.** With U70G C75U as the variant, how does the nonsense suppression read?
**A.** ≤ 0.026

**Q.** For A31U C56A U70C A89G, which nonsense suppression is on record?
**A.** ≤ 0.026

**Q.** With A31C G66C G85U as the variant, how does the nonsense suppression read?
**A.** ≤ 0.026

**Q.** Which nonsense suppression does the source give for A13C A54G G73C here?
**A.** ≤ 0.026

**Q.** With U22G C34A G85A as the variant, how does the nonsense suppression read?
**A.** ≤ 0.026

**Q.** For A23U A30U, which nonsense suppression is on record?
**A.** 0.0282

**Q.** For A9U U20G, which nonsense suppression is on record?
**A.** 0.12

**Q.** With U21C G25A G26A as the variant, how does the nonsense suppression read?
**A.** ≤ 0.026

**Q.** For C1A U4G C11U, which nonsense suppression is on record?
**A.** ≤ 0.026

**Q.** Which nonsense suppression does the source give for A31G A33G U55C G61A here?
**A.** 0.727

**Q.** Which nonsense suppression does the source give for G61C U76C here?
**A.** 0.23

**Q.** For G10A A60C G66C G78A, which nonsense suppression is on record?
**A.** ≤ 0.026

**Q.** With U63G U71C as the variant, how does the nonsense suppression read?
**A.** 0.028

**Q.** With A13U C79U as the variant, how does the nonsense suppression read?
**A.** 0.175

**Q.** Which nonsense suppression does the source give for A13C A23G A31U here?
**A.** ≤ 0.026

**Q.** With U4G G7A as the variant, how does the nonsense suppression read?
**A.** 0.0974

**Q.** With G78A C83A as the variant, how does the nonsense suppression read?
**A.** ≤ 0.026

**Q.** With A30G G73A C75A as the variant, how does the nonsense suppression read?
**A.** 0.318

**Q.** With A24C U58C as the variant, how does the nonsense suppression read?
**A.** 0.034

**Q.** With C5A U8C as the variant, how does the nonsense suppression read?
**A.** ≤ 0.026

**Q.** With C1G C5G A31C G73A as the variant, how does the nonsense suppression read?
**A.** ≤ 0.026

**Q.** With G78C G85U as the variant, how does the nonsense suppression read?
**A.** 0.232

**Q.** With U76A C80U as the variant, how does the nonsense suppression read?
**A.** 0.0419

**Q.** Which nonsense suppression does the source give for U22C C34G G88A here?
**A.** ≤ 0.026

**Q.** With A13G U16G as the variant, how does the nonsense suppression read?
**A.** 0.207

**Q.** Which nonsense suppression does the source give for A14C C56A C81G here?
**A.** ≤ 0.026

**Q.** Which nonsense suppression does the source give for A62U G67U G69U here?
**A.** ≤ 0.026

**Q.** For A9G C75A, which nonsense suppression is on record?
**A.** 0.762

**Q.** With A14U G32C G88U as the variant, how does the nonsense suppression read?
**A.** ≤ 0.026

**Q.** For A31U A62U, which nonsense suppression is on record?
**A.** 0.0539

**Q.** Which nonsense suppression does the source give for C81A A87U here?
**A.** ≤ 0.026

**Q.** Which nonsense suppression does the source give for G15A A24G C29G A60C here?
**A.** ≤ 0.026

**Q.** With U2A A23C as the variant, how does the nonsense suppression read?
**A.** ≤ 0.026

**Q.** With A30U G85U as the variant, how does the nonsense suppression read?
**A.** 0.0315

**Q.** Which nonsense suppression does the source give for G15U A23G U55G here?
**A.** ≤ 0.026

**Q.** With C1A C5G as the variant, how does the nonsense suppression read?
**A.** ≤ 0.026

**Q.** For A30U C68G, which nonsense suppression is on record?
**A.** ≤ 0.026

**Q.** Which nonsense suppression does the source give for A13U U16G here?
**A.** 0.819

**Q.** With C34G G86U as the variant, how does the nonsense suppression read?
**A.** ≤ 0.026

**Q.** For U63C C68U, which nonsense suppression is on record?
**A.** 0.228

**Q.** For U16G C27G, which nonsense suppression is on record?
**A.** ≤ 0.026

**Q.** For A9C C75A, which nonsense suppression is on record?
**A.** 0.938

**Q.** For A9G C29U C75G, which nonsense suppression is on record?
**A.** 0.252

**Q.** With U21G U70C as the variant, how does the nonsense suppression read?
**A.** ≤ 0.026

**Q.** With U4A U20C C83A as the variant, how does the nonsense suppression read?
**A.** ≤ 0.026

**Q.** For G7C A31C G32C, which nonsense suppression is on record?
**A.** ≤ 0.026

**Q.** With U2C U4G as the variant, how does the nonsense suppression read?
**A.** 0.0326

**Q.** With U22A as the variant, how does the nonsense suppression read?
**A.** 1.13

**Q.** Which nonsense suppression does the source give for A24C G78U here?
**A.** 0.0343

**Q.** With G10A U70C G78C A89C as the variant, how does the nonsense suppression read?
**A.** ≤ 0.026

**Q.** With A24C A74C as the variant, how does the nonsense suppression read?
**A.** 0.0915

**Q.** Which nonsense suppression does the source give for U4G C77A here?
**A.** 0.0479

**Q.** For U4A A13C C83U G84C, which nonsense suppression is on record?
**A.** ≤ 0.026

**Q.** For A9U A74U, which nonsense suppression is on record?
**A.** 0.106

**Q.** Which nonsense suppression does the source give for G25A G32U here?
**A.** ≤ 0.026

**Q.** For A9G A24G, which nonsense suppression is on record?
**A.** 0.0517

**Q.** Which nonsense suppression does the source give for C80U G84A here?
**A.** 0.125

**Q.** For C3U A31U, which nonsense suppression is on record?
**A.** ≤ 0.026

**Q.** Which nonsense suppression does the source give for C5G A13U G19U U35G A87G here?
**A.** ≤ 0.026

**Q.** For A31G U70C, which nonsense suppression is on record?
**A.** 0.0279

**Q.** With G28A C68U as the variant, how does the nonsense suppression read?
**A.** 1.17

**Q.** Which nonsense suppression does the source give for A24U C72G here?
**A.** 0.03

**Q.** For A9G A33C G66U, which nonsense suppression is on record?
**A.** ≤ 0.026
